The test has as its system Mycobacterium tuberculosis. Description: Antimycobacterial activity against rifampicin-resistant Mycobacterium tuberculosis ATCC 35838 by twofold agar dilution method. It counts as functional. In a few lines: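 Twofold agar dilution in Middlebrook 7H11 agar with 10% OADC (oleic acid, albumin, dextrose). Compounds dissolved in DMSO at 5 mg/mL (one in ethanol at 6 mg/mL), stock, stored cold. MIC determined for each strain. Strains: M. tuberculosis CIP 103471, H37Rv ATCC 27294, rifampicin-resistant ATCC 35838, M. avium CIP 103317.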

Structures are written as SMILES. ≈ marks a conversion by molar mass, not a printed value. Where only a bound is given, the exact number is not on record here.

By MIC is commonly meant the lowest concentration that inhibits growth of the organism.

Compound `CO[C@H]1/C=C/O[C@@]2(C)Oc3c(C)c(O)c4c(O)c(c(/C=N/N5CCN(C)CC5)c(O)c4c3C2=O)NC(=O)/C(C)=C\C=C\[C@H](C)[C@H](O)[C@@H](C)[C@@H](O)[C@@H](C)[C@H](OC(C)=O)[C@@H]1C` [RIFAMPIN] displayed a minimal inhibitory concentration (MIC) of over 100 µg/mL.
The figure for `CCc1c(CN2CCSCC2)cc(-c2ccccc2)n1-c1ccc(F)cc1` is 4 µg/mL (≈ 10.5 µM); for `CN[C@@H]1[C@H](O[C@H]2[C@H](O[C@H]3[C@H](O)[C@@H](O)[C@H](N=C(N)N)[C@@H](O)[C@@H]3N=C(N)N)O[C@@H](C)[C@]2(O)C=O)O[C@@H](CO)[C@H](O)[C@H]1O` [STREPTOMYCIN] it is 0.5 µg/mL (≈ 0.86 µM).
Consider `CCc1c(CN2CCSCC2)cc(-c2ccccc2)n1-c1ccccc1`, for which inhibition of growth (MIC) required 4 µg/mL (≈ 11 µM). Compared with the last compound, the MIC is about 8-fold higher.
Regarding `CCc1c(CN2CCSCC2)cc(-c2ccc(F)cc2)n1-c1ccccc1F`, the minimum inhibitory concentration (MIC) stood at 2 µg/mL (≈ 5.02 µM).
The compound `CCc1c(CN2CCSCC2)cc(-c2ccccc2F)n1-c1ccccc1F` had a minimal inhibitory concentration (MIC) of 8 µg/mL (≈ 20.1 µM).
The figure for `CCc1c(CN2CCN(C)CC2)cc(-c2ccc(Cl)cc2)n1-c1ccc(Cl)cc1` is 4 µg/mL (≈ 9.34 µM); for `CCc1c(CN2CCSCC2)cc(-c2ccc(F)cc2)n1-c1ccccc1` it is 1 µg/mL (≈ 2.63 µM).
The figure for `CCc1c(CN2CCSCC2)cc(-c2ccc(C)cc2)n1-c1ccc(F)cc1` is 0.25 µg/mL (≈ 0.634 µM).
